From PubChem BioAssay
In the library only some 11% were active in any assay of this set; here they are far more common.
mHtt clearance: clearance of mutant huntingtin inclusions, primary screen, imaging, HeLa Exon1htt(103Q)mCFP, confocal imaging. inhibition, % at 1.5 µM. aggregate imaging; zero = plate's median compound well. 47,000 tested, 0.42% active;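 active = inhibition of aggregate fluorescence above about 70%, also judged a hit by eye on the cell image, limit read from the data, passing the limit was not always enough; inconclusive = no rule stated for this call; inactive = not judged a hit on image review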;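 note: cells exposed to compound for three days before fixation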
M1 ag: M1 muscarinic receptor agonists, primary screen, CHO-M1 cells, Fluo-4 calcium, agonist mode; Muscarinic acetylcholine receptor M1; Fluo-4 calcium fluorescence; stronger effect = higher value; B-score at 10 µM; 64,000 tested, 3% active;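 active = fluorescence rise, raw or as B-score row- and column-corrected plate score, outside the 99.7% band of its plate's samples, either direction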
RORa activator: activators of orphan receptor RORA, primary screen, cell-based, luminescence; Nuclear receptor ROR-alpha (Homo sapiens), P35398; activation, % at 10 µM; 65,000 tested, 1.5% active; CHO-K1 Gal4-RORA LBD luciferase reporter; percent increase over mock-subtracted basal signal;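 active = activation above the mean of all tested compounds plus 3 SD, cut at about 49% in these data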
D1 mod: D1 CRE-luciferase signal change, two-sided – cell-based, HEK293 D1, dopamine EC30, D1 allosteric modulator project, primary screen; B-score at 10 µM; 58,000 tested, 5.9% active; D(1A) dopamine receptor (Homo sapiens), P21728; dopamine EC30 potentiation; actives deviate in either direction;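 active = luminescence count or its row- and column-corrected plate score outside the 99.7% band of the plate's sample wells, on either side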
SF-1 act: activators of human SF-1, primary screen, cell-based, CHO-K1, Gal4-SF-1 LBD, luciferase luminescence. AID 522, 2006. 65,000 tested, 1.9% active. CHO-K1 Gal4-SF-1 LBD luciferase reporter; % increase over DMSO SF-1-specific signal. activation, % at 10 µM;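 active = activation above the mean activation of all tested compounds plus 3 SD, cut at about 50% in these data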
Target sequence (Q13285 whole entry, looked up, the tested form may be a part): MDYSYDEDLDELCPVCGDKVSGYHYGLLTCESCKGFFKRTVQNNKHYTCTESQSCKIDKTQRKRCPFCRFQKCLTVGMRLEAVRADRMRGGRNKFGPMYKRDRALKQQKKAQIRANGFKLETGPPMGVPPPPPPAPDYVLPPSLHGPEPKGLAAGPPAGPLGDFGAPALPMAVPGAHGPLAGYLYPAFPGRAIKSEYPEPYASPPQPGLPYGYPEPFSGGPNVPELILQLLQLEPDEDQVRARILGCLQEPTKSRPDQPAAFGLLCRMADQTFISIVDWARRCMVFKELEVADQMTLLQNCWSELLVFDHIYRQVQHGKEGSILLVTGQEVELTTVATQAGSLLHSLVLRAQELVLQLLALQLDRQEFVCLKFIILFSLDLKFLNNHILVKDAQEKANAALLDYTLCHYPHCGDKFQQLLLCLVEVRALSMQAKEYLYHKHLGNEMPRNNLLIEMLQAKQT
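material = CHO-K1 cells with Gal4–hSF-1 LBD chimera plus Gal4-driven luciferase | compound = 10 µM single point, 1% DMSO | incubation = 20 h compound exposure at 37 °C after 1 h cell settling | measured by = SteadyLite luciferase luminescence | evaluation = percent activation relative to DMSO median and mock-transfected background | control set = DMSO negative control and −SF1 background wells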
M1 antagonist: antagonists of rat M1 muscarinic receptor. Muscarinic acetylcholine receptor M1 (Rattus norvegicus), P08482. CHO-M1 cells, Fluo-4 calcium, ACh EC80 antagonist mode; stronger effect = lower value. B-score at 10 µM. 64,000 tested, 3.4% active. AID 628, 2007;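 active = calcium fluorescence response, raw or row-and-column corrected B-score, differing from the plate sample mean either way at a set confidence level, mostly lower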
M1 ag confirm: rat M1 muscarinic receptor agonists, confirmation, CHO-M1 cells, Fluo-4 calcium, duplicate retest. shares compounds with M1 ag. Fluo-4 calcium fluorescence, agonist mode; actives lie on both sides. fluorescence change (max-min) at 10 µM. 1,700 tested, 19% active;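 active = fluorescence change differs from the solvent-only DMSO control mean at a set confidence level in both duplicate runs; inconclusive = differs from solvent-only control mean in just one of two runs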;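 note: an EC20 dose of acetylcholine follows compound addition during the same imaging run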
M4 ag counter: agonist activity at rat M4 receptor, confirmation, counter-screen for M1 allosteric modulator project, cell-based, agonist mode; shares compounds with M1 ag; CHO M4/Gqi5 cells, Fluo-4 calcium fluorescence; actives lie on both sides; fluorescence change (max-min) at 10 µM; 1,700 tested, 9% active; AID 1741, 2009;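 active = fluorescence change differing from the plate's solvent-only control wells at 99.7% confidence in both duplicates, whether higher or lower; inconclusive = differs from solvent controls in only one of two duplicates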
Hits are given with their value; – = inactive; ? = inconclusive; · = no result given.

SMILES	mHtt clearance	M1 ag	RORa activator	D1 mod	SF-1 act	M1 antagonist	M1 ag confirm	M4 ag counter
COCCn1c(=S)[nH]c2ccc(N(C)C)cc2c1=O	–	6.3	–	–	–	–	–	–
CCN(CC)S(=O)(=O)c1ccc(NC2CCCc3ccccc32)nc1 (stereo unspecified)	–	–	–	–	–	–	·	·
COCCn1nnnc1C(c1ccc(O)c(OC)c1)N1CCc2ccccc2C1 (stereo unspecified)	·	4	–	–	–	–	–	–
Cc1cc(C(=O)CSc2nc3ccccc3c(=O)n2C)c(C)n1Cc1ccc2c(c1)OCO2	·	5.7	–	–	–	–	–	–
O=C(CSc1nnc(-c2ccccc2)n1Cc1ccco1)Nc1ccc2c(c1)OCCO2	·	3.5	–	–	–	–	–	–
COc1ccc(NC(=O)CNS(=O)(=O)c2cccs2)cc1	·	–	–	–	–	–	·	·
COc1nc(OCC#N)nc(N(C)C)n1	–	·	·	·	·	·	·	·
CCCCNc1cc(C)nc(NCc2ccccc2)n1	–	6.4	–	–	–	-3.2	–	–
Cc1ccc(/C(C#N)=C\c2cn(C)c3ccccc23)cc1	–	-2.7	–	–	–	–	–	–
CCn1c(SCC(=O)OC)nnc1-c1ccncc1	–	·	·	·	·	·	·	·
Cc1cnc(C(=O)OCC(=O)N2CCN(C(=O)c3ccco3)CC2)cn1	–	–	–	–	–	–	·	·
O=C(Nc1nc(-c2cc3ccccc3oc2=O)cs1)c1ccco1	·	1.6	–	·	–	–	–	–
C=CCN(C(=O)CSc1nc2[nH]ncc2c(=O)n1-c1ccccc1OC)c1ccccc1	·	–	–	–	–	–	·	·
Clc1ccc2[nH]c3c(NCC4CCCO4)ncnc3c2c1 (stereo unspecified)	·	7.74	–	–	–	–	–	–
CC(OC(=O)c1snc(C(=O)NC2CCCCC2)c1N)C(=O)NC1CCCCC1 (stereo unspecified)	–	·	·	·	·	·	·	·
COCCn1cc(C(=O)c2ccccc2OCC(=O)Nc2cc(C)on2)cc(C#N)c1=O	–	–	–	–	–	–	·	·
O=C(NCc1ccco1)C(Cc1ccccc1)N1C(=O)C2C3C=CC(C3)C2C1=O (stereo unspecified)	–	4.5	–	–	–	–	?	–
Cc1ccccc1N(Cc1nnc2n1CCCCC2)C(=O)Nc1ccccc1	–	–	–	–	–	–	·	·
Cc1ccc(NC2=NCC(=O)N2C2CCCC2)c(C)c1	–	·	·	·	·	·	·	·
O=C1CC(c2ccc(F)c(Br)c2)C2=C(CCCC2=O)N1 (stereo unspecified)	·	–	–	–	–	–	·	·
CCC(C(=O)N1CCc2ccccc2C1)n1nc(C)n2c(cc3occc32)c1=O (stereo unspecified)	·	–	–	–	–	–	·	·
Cc1nc(SCn2nnc3ccccc3c2=O)c2c(C)c(C)sc2n1	·	–	–	–	–	–	·	·
Cc1ccccc1-c1nc2sc(-c3ccccc3)cc2c(=O)o1	–	·	·	·	·	·	·	·
O=C(c1cnc(N2CCN(c3ncccn3)CC2)c2ccccc12)N1CCN(c2ncccn2)CC1	–	11.2	–	–	–	–	–	–
CCOc1ccc(C2C=C(c3ccc(C)cc3)Nc3ncnn32)cc1 (stereo unspecified)	·	5.5	–	–	–	–	129	?
SMILES	mHtt clearance	M1 ag	RORa activator	D1 mod	SF-1 act	M1 antagonist	M1 ag confirm	M4 ag counter
CCCCOC(=O)C1CCCC(C(=O)OCCCC)N1 (stereo unspecified)	–	–	–	–	–	–	·	·
CCCN1Cc2cccc(C(=O)N3CCN(c4cc(Cl)ccc4C)CC3)c2C1=O	·	2.3	–	–	–	–	?	–
CCCCCC(=O)Nc1ccc(N2CCN(S(C)(=O)=O)CC2)cc1	·	-2.3	–	–	–	–	–	–
Cc1ncoc1C(=O)Nc1cccc(Cl)c1	–	–	–	–	–	–	·	·
CCOC(=O)c1[nH]c(C)c(C(=O)Nc2ccc3c(c2)OCCO3)c1C	–	–	–	·	–	–	·	·
Cc1cccc(NC(=O)c2oc3ccc(S(=O)(=O)N4CCOCC4)cc3c2C)c1C	–	9.51	–	–	–	–	?	–
CS(=O)(=O)N1CCCC(C(=O)NCCCN2CCOCC2)C1 (stereo unspecified)	·	–	–	–	–	–	·	·
Cc1nonc1NC(=O)Nc1cccnc1	–	–	–	·	–	–	·	·
Cc1ccc(S(=O)(=O)NCCCN2CCOCC2)cc1C	–	–	–	·	–	–	·	·
CSc1nc2ccc(NS(=O)(=O)c3ccc4c(c3)OCCO4)cc2s1	·	–	–	–	–	–	·	·
O=C(NCc1nnc(SCC(=O)N2CCCC2)o1)c1ccccc1F	·	–	–	–	–	–	·	·
COc1ccc(-c2ccc(-c3noc(C4CCCCC4)n3)c(OC)n2)cc1	·	3.93	–	–	–	–	–	?
CCOC(=O)N1CCN(C(=O)c2ccc3c(SCC(=O)O)c4c(nc3c2)CCC4)CC1	–	–	–	·	–	–	·	·
Cn1c(=O)c2c(nc(SCC(=O)N3CCCc4ccccc43)n2C)n(C)c1=O	–	–	–	–	–	–	·	·
O=C1CCCN1CCCNc1ncnc2c1cnn2-c1ccc(Cl)cc1	·	3.08	68.9	–	–	–	–	–
N/C(=N\OC(=O)C1CCCCC1)c1ccccn1	–	·	·	·	·	·	·	·
CC(=O)c1c(C)[nH]c(C(=O)OCc2nnc(-c3ccccc3)o2)c1C	–	2.8	–	–	–	–	?	-70
Cc1cc(Cl)ccc1OCC(=O)N1CCCCC1	·	2.2	–	–	–	–	?	–
COC(=O)c1ccccc1NC(=O)COC(=O)c1ccc(C)c(NC(=O)c2ccco2)c1	–	5.3	–	–	–	–	–	?
COCC(C)NC(=O)NC1(C(F)(F)F)Oc2ccc(Cl)cc2O1 (stereo unspecified)	–	6.4	–	–	–	–	?	–
O=C(CSc1nc(-c2cccs2)cc(C(F)(F)F)n1)NCCCn1ccnc1	–	–	–	–	–	–	·	·
COc1ccc(C2C=C(c3ccccc3)Nc3ncnn32)cc1 (stereo unspecified)	·	9.7	–	–	–	–	86	–
CCCNC(=O)c1cnc(Sc2ncc(C(F)(F)F)cc2Cl)n1C	–	·	·	·	·	·	·	·
COCCn1c(-c2ccccc2)nc2oc3ccccc3c(=O)c2c1=O	·	2.45	–	–	–	–	-24.9	-95.9
